From PubChem
The list is not random: actives were taken first. Their share in the collection is about 3%.
HTR1E antagonist: 5-HT1E (human) receptor antagonism; P28566; CHO 5-HT1E Ga15 NFAT-bla reporter, FRET, antagonist; inhibition, % at 6 µM; actives 0.99% (n = 65,000);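 active = inhibition above a set limit, the mean inhibition across every tested compound plus 3 SD, cut at about 29% in these data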;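 also: signal is the 460 over 535 nm emission ratio of beta-lactamase substrate; 0% = agonist plus DMSO wells and 100% = wells without agonist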
S1P1 ag-PAM: agonists and agonism potentiators of human S1P1 receptor. P21453. S1P1 CRE-bla cells, forskolin, beta-lactamase FRET, potentiator mode; S1P1 agonist co-added at EC20, 2 nM; 100% = saturating reference agonist, 0% = basal. activation, % at 9.5 µM. actives 0.57% (n = 56,000);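 active = activation above a cutoff set at the mean activation of all tested compounds plus 3 SD, cut at about 54% in these data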;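 also: forskolin at 4 µM as EC80 and the EC20 agonist is SEW2871; 100% = SEW2871 at its EC100 plus forskolin at EC80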
5HT1a ag: 5-HT1a (human) receptor agonism; P08908; AID 567; activation, % at 10 µM; CHO 5-HT1a Ga15 NFAT-bla reporter, FRET ratio; 0% basal, 100% maximal reference agonist; actives 0.56% (n = 65,000);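 active = activation above the screen-wide mean activation plus 3 SD, cut at about 19% in these data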;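 also: 0% = DMSO wells and 100% = 5-CT at EC100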
Target sequence (P08908 whole entry, looked up): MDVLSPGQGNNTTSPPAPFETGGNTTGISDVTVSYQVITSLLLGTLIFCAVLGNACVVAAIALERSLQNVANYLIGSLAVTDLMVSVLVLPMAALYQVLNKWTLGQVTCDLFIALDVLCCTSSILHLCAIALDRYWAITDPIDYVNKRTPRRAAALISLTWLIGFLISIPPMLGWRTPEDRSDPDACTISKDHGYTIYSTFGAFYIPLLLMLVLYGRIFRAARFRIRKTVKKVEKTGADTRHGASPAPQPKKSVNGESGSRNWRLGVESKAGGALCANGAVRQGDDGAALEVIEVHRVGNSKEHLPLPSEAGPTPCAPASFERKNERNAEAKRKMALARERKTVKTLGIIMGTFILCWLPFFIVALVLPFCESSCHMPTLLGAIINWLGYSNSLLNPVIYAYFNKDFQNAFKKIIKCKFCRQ
5HT1E ag: agonists of human 5-HT1E serotonin receptor; P28566; CHO 5-HT1E Ga15 NFAT-bla reporter, FRET; 0% DMSO wells, 100% control agonist wells; activation, % at 6 µM; actives 0.69% (n = 65,000); AID 574;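 active = activation above a set limit, the screen-wide mean activation plus 3 SD, cut at about 8.5% in these data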;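 also: 100% = positive control agonist at 1 µM giving full maximal response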
5HT1a antag: blocks the human serotonin 5-HT1a receptor; actives 0.68% (n = 62,000); CHO 5-HT1a Ga15 NFAT-bla reporter, antagonist mode; AID 612; inhibition, % at 10 µM; P08908;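 active = inhibition above the mean of all tested compounds plus 3 SD, cut at about 43% in these data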;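 also: receptor stimulated by 5-CT agonist at 100 nM near EC80; beta-lactamase reporter measured by ratiometric fluorescence of a cleavable substrate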
S1P3 ag: S1P3 (human) receptor agonism; Q99500; S1P3 NFAT-BLA reporter cells, FRET ratio; relative to 1 µM S1P, basal subtracted; activation, % at 4.5 µM; actives 0.1% (n = 60,000);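 active = activation above the screen-wide mean plus 3 SD, cut at about 4.5% in these data, passing the limit was not always enough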
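Assay system: stable CHO line with human S1P3, Gα16, NFAT-BLA reporter; Detection: FRET β-lactamase substrate fluorescence, excitation 405 nm, 460/535 nm emission ratio, background-subtracted; Read-out: percent activation versus median 1 µM S1P response, basal-subtracted, per plate; Incubation: cells plated overnight, compound 4 h 37 °C, substrate 2 h RT.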
* marks the source's active call; other numbers are inactive results; · = not tested or not shown.

SMILES | HTR1E antagonist | S1P1 ag-PAM | 5HT1a ag | 5HT1E ag | 5HT1a antag | S1P3 ag
COc1ccccc1-c1nnc2sc(-c3ccc(N(C)C)cc3)nn12 | 86* | -67 | -4 | 1 | 68* | -2
COc1ccccc1NC(=O)CSc1ncnc2c1oc1ccccc12 | 36* | -26 | 1 | 0 | -2 | -1
Cc1ccc(C)c(OCCCC(=O)Nc2ccc(N3CCOCC3)cc2)c1 | -13 | 19 | 26* | 1 | -5 | -1
CCN(CC)CCCN1C(=O)C(O)=C(C(=O)c2ccco2)C1c1ccc(C)o1 (centres undefined) | 4 | · | 0 | 1 | 2 | ·
Oc1c(I)cc(Cl)c2cccnc12 | -15 | -22 | -2 | 2 | · | -1
N#C/C(=C(/O)COC(=O)c1ccc2c(c1)OCCO2)c1nc2ccccc2[nH]1 | 5 | -7 | -3 | 1 | 0 | -1
COc1cccc(-n2c(C)nnc2SCC(=O)Nc2ccccc2N2CCOCC2)c1 | -2 | -14 | -3 | -1 | 7 | -1
COC(=O)c1sc2ccccc2c1C(=O)OC | 2 | 0 | -3 | 11* | 2 | 0
CCc1ccc(N(CC(=O)Nc2ccc(OC)cc2OC)S(C)(=O)=O)cc1 | 0 | -27 | 0 | 1 | 6 | -1
Cc1cc(C(=O)COC(=O)c2csc3c2CCCC3)c(C)n1C | 2 | 79* | 0 | -1 | 2 | 0
O=C(NC1CCCCC1)C(c1ccco1)N(Cc1cccs1)C(=O)Cn1nnc2ccccc21 (centres undefined) | 8 | -20 | -3 | -1 | 46* | 0
CCCCCn1c(=N)n(CC(O)COc2ccccc2OC)c2ccccc21 (centres undefined) | 11 | -2 | 0 | 0 | 64* | -1
Cc1c(C(=O)O)c2cc(O)ccc2n1-c1ccccc1 | 16 | 7 | -4 | -2 | 13 | 0
COc1ccc(OC)c2[nH]c(=O)c(CCNC(=O)CC(C)C)cc12 | -1 | -30 | -3 | -1 | -6 | 0
CSc1ccc(C2C(C#N)=C(N)N(c3ccccc3)C3=C2C(=O)CCC3)cc1 (centres undefined) | 11 | · | 0 | 0 | 43* | ·
CCCSc1ccc2nc(NC(=O)OC)[nH]c2c1 | 42* | -3 | -5 | -1 | · | -5
COc1cc(-c2nnc3sc(C4CCCCC4)nn23)cc(OC)c1OC | 40* | -16 | -1 | 1 | -10 | 1
CC(=O)CC1(O)C(=O)N(CN2CCN(c3ccccc3)CC2)c2ccccc21 (centres undefined) | 19 | 14 | 0 | 15* | 12 | -1
O=C(O)C1CCCCC1C(=O)NCCc1ccc(Cl)cc1 (centres undefined) | -13 | -2 | -4 | 21* | -1 | 0
CC(C)C(NS(=O)(=O)c1cccs1)C(=O)NCc1ccc2c(c1)OCO2 (centres undefined) | -11 | -7 | 0 | 1 | -4 | 0
O=C(CCN1CCN(Cc2ccccc2)CC1)Nc1cccc(Cl)c1 | -1 | 5 | -2 | 1 | 8 | -3
COc1ccc(C2C=C(c3ccccc3)Nc3nc(CCCO)nn32)cc1 (centres undefined) | 24 | 8 | -2 | 0 | 13 | 0
O=C1CC(Sc2nnnn2C2CCCCC2)C(=O)N1c1ccccc1 (centres undefined) | 23 | -26 | -2 | 0 | 44* | -1
CCOc1cc(C)c(S(=O)(=O)Nc2ccc(Cl)cn2)cc1C | 7 | 26 | -2 | 27* | 12 | 0
O=C1CN(C(=O)c2ccc(Br)o2)C(c2ccccc2)c2cc(Br)ccc2N1 (centres undefined) | 4 | -36 | 1 | 1 | -6 | -1
SMILES | HTR1E antagonist | S1P1 ag-PAM | 5HT1a ag | 5HT1E ag | 5HT1a antag | S1P3 ag
Cc1cc(C)n(C(=O)c2ccc(S(=O)(=O)NCC3CCCO3)cc2)n1 (centres undefined) | -4 | -2 | 0 | 0 | 4 | -1
O=C(Nc1ccc(NC(=O)c2ccco2)nc1)c1ccccn1 | -2 | · | -2 | 34* | 5 | ·
COc1ccc(C2c3c(-c4cc(Cl)c(C)cc4O)n[nH]c3C(=O)N2Cc2cccnc2)cc1OC (centres undefined) | 17 | -39 | 2 | 1 | 19 | -1
Cc1cccc(-c2cc3nc4c(c(N5CCOCC5)n3n2)CCCC4)c1 | 40* | -36 | -3 | 0 | 27 | 0
CC(C)OC(=O)CSc1nnc(-c2cnccn2)n1-c1ccccc1 | -10 | 1 | 0 | 0 | -10 | 0
Cc1cccc(N2CCN(CC(=O)NCC3CCCCC3)CC2)c1C | -14 | 2 | 41* | 1 | 16 | 0
OCCCc1nc2n(n1)C(c1ccccc1)C=C(c1ccccc1)N2 (centres undefined) | 30* | -7 | -2 | 0 | 0 | 0
CCCc1nc(N)c(C#N)c(N)c1C#N | 29* | -96 | -2 | 0 | -9 | 0
CCc1nc(SCC(=O)Nc2ccc3c(c2)OCCO3)c2oc3ccccc3c2n1 | 23 | 3 | -2 | 0 | 5 | -1
COc1ccccc1N=c1oc2cc(O)ccc2cc1C(=O)NCC1CCCO1 (centres undefined) | -30 | -70 | 54* | 15* | -66 | 3
COc1cccc(NC2=NC3(CCCCC3)N=C(N)N2)c1 | 3 | -6 | 1 | 0 | -4 | 0
COc1cccc(NC(=O)N2CCN(c3cccc(C)c3)C(C)C2)c1 (centres undefined) | 3 | 7 | -2 | 0 | 15 | 0
O=C(Nc1ccon1)c1csc2c1CCCC2 | -10 | 0 | -2 | 8.9* | -18 | 0
Cn1c(NCc2ccco2)nc2c1c(=O)n(Cc1ccc(Cl)c(Cl)c1)c(=O)n2C | 3 | -2 | 2 | 0 | · | -2
N#Cc1nc(COc2ccc(Cl)cc2)oc1NCc1ccc2c(c1)OCO2 | 3 | · | -1 | -1 | 52* | ·
Cc1[nH]nc2c1C(CCc1ccccc1)C(C#N)=C(N)O2 (centres undefined) | -5 | 3 | 0 | 1 | · | 0
c1ccc(CCNc2c3c(nc4ncnn24)CCC3)cc1 | 3 | 18 | 1 | 0 | 3 | -2
Cn1cccc1C(=S)N=P(C1CCCCC1)(N1CCOCC1)N1CCOCC1 | -4 | 9 | -2 | 0 | -7 | 0
c1ccc(-c2nc(-c3ccncc3)no2)cc1 | 1 | · | 0 | 0 | -6 | 0
Cc1ccc(N(CC2=NCCN2)c2cccc(O)c2)cc1 | 52* | -12 | · | -2 | · | -2
COc1ccc(C(c2nnnn2CC2CCCO2)N2CCN(c3cccc(C)c3C)CC2)cc1 (centres undefined) | 6 | 11 | -2 | 3 | 24 | -1
CN(C)c1ccc(/C=C/C(O)=C2/C(=O)N(C)C3(C)CC2c2ccccc2O3)cc1 (centres undefined) | 53* | -6 | 12 | 3 | 54* | -1
O=C(NCCc1ccc(Cl)cc1)c1ncn[nH]1 | 6 | -11 | -1 | 10* | -4 | 0
Cc1cc(C)nc(NCC(O)COc2ccccc2C)n1 (centres undefined) | -5 | 4 | -1 | 0 | 10 | -1
